How the values were obtained:
Assay type in all cases: functional
[1] = test system: MCF7; test: Growth inhibition of human MCF7 cells assessed as cell growth at 10 uM after 48 hrs by sulforhodamine B assay; conditions: MCF7, 48 h, read-out: Activity
Procedure, shortened: (§1)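 NCI 60-cell-line panel screen (nine cancer types). Compounds added at single concentration 10^-5 M, cultures incubated 48 h; growth inhibition percentages reported.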

[2] = test system: SW-620; test: Growth inhibition of human SW620 cells assessed as cell growth at 10 uM after 48 hrs by sulforhodamine B assay; conditions: SW-620, 48 h, read-out: Activity
Procedure, shortened: (§2)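 NCI 60-cell-line panel from nine tumour types (leukaemia, lung, colon, CNS, melanoma, ovarian, renal, prostate, breast). Each compound was added at one single concentration, and cultures were incubated for 48 h. Results are reported as percent growth inhibition.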

[3] = test system: 786-0; test: Growth inhibition of human 786-0 cells assessed as cell growth at 10 uM after 48 hrs by sulforhodamine B assay; conditions: 786-0, 48 h, read-out: Activity; procedure, shortened: as §1
[4] = test system: MOLT-4; test: Growth inhibition of human MOLT4 cells assessed as cell growth at 10 uM after 48 hrs by sulforhodamine B assay; conditions: MOLT-4, 48 h, read-out: Activity; procedure, shortened: as §1
[5] = test system: HOP-92; test: Growth inhibition of human HOP92 cells assessed as cell growth at 10 uM after 48 hrs by sulforhodamine B assay; conditions: HOP-92, 48 h, read-out: Activity; procedure, shortened: as §1
[6] = test system: NCI-H460; test: Growth inhibition of human NCI-H460 cells assessed as cell growth at 10 uM after 48 hrs by sulforhodamine B assay; conditions: NCI-H460, 48 h, read-out: Activity; procedure, shortened: as §1
[7] = test system: KM12; test: Growth inhibition of human KM12 cells assessed as cell growth at 10 uM after 48 hrs by sulforhodamine B assay; conditions: KM12, 48 h, read-out: Activity; procedure, shortened: as §1
[8] = test system: HOP-62; test: Growth inhibition of human HOP62 cells assessed as cell growth at 10 uM after 48 hrs by sulforhodamine B assay; conditions: HOP-62, 48 h, read-out: Activity; procedure, shortened: as §1
[9] = test system: U-251; test: Growth inhibition of human U251 cells assessed as cell growth at 10 uM after 48 hrs by sulforhodamine B assay; conditions: U-251, 48 h, read-out: Activity; procedure, shortened: as §2
[10] = test system: IGROV-1; test: Growth inhibition of human IGROV1 cells assessed as cell growth at 10 uM after 48 hrs by sulforhodamine B assay; conditions: IGROV-1, 48 h, read-out: Activity; procedure, shortened: as §1
[11] = test system: ACHN; test: Growth inhibition of human ACHN cells assessed as cell growth at 10 uM after 48 hrs by sulforhodamine B assay; conditions: read-out: Activity; procedure, shortened: as §1
[12] = test system: NCI-H226; test: Growth inhibition of human NCI-H226 cells assessed as cell growth at 10 uM after 48 hrs by sulforhodamine B assay; conditions: NCI-H226, 48 h, read-out: Activity; procedure, shortened: as §1
[13] = test system: LOX IMVI; test: Growth inhibition of human LOXIMVI cells assessed as cell growth at 10 uM after 48 hrs by sulforhodamine B assay; conditions: read-out: Activity; procedure, shortened: as §1
[14] = test system: Hs-578T; test: Growth inhibition of human Hs 578T cells assessed as cell growth at 10 uM after 48 hrs by sulforhodamine B assay; conditions: read-out: Activity; procedure, shortened: as §1
[15] = test system: A549; test: Growth inhibition of human A549/ATCC cells assessed as cell growth at 10 uM after 48 hrs by sulforhodamine B assay; conditions: A549, 48 h, read-out: Activity; procedure, shortened: as §1
[16] = test system: RXF 393; test: Growth inhibition of human RXF393 cells assessed as cell growth at 10 uM after 48 hrs by sulforhodamine B assay; conditions: RXF 393, 48 h, read-out: Activity; procedure, shortened: as §1
[17] = test system: NCI-H322M; test: Growth inhibition of human NCI-H322M cells assessed as cell growth at 10 uM after 48 hrs by sulforhodamine B assay; conditions: read-out: Activity; procedure, shortened: as §1
[18] = test system: MDA-MB-231; test: Growth inhibition of human MDA-MB-231 cells assessed as cell growth at 10 uM after 48 hrs by sulforhodamine B assay; conditions: MDA-MB-231, 48 h, read-out: Activity; procedure, shortened: as §1
[19] = test system: HT-29; test: Growth inhibition of human HT-29 cells assessed as cell growth at 10 uM after 48 hrs by sulforhodamine B assay; conditions: HT-29, 48 h, read-out: Activity; procedure, shortened: as §1
[20] = test system: CCRF-CEM; test: Growth inhibition of human CCRF-CEM cells assessed as cell growth at 10 uM after 48 hrs by sulforhodamine B assay; conditions: read-out: Activity; procedure, shortened: as §1
[21] = test system: DU-145; test: Growth inhibition of human DU145 cells assessed as cell growth at 10 uM after 48 hrs by sulforhodamine B assay; conditions: DU-145, 48 h, read-out: Activity; procedure, shortened: as §1
[22] = test system: EKVX; test: Growth inhibition of human EKVX cells assessed as cell growth at 10 uM after 48 hrs by sulforhodamine B assay; conditions: read-out: Activity; procedure, shortened: as §1
[23] = test system: T47D; test: Growth inhibition of human T47D cells assessed as cell growth at 10 uM after 48 hrs by sulforhodamine B assay; conditions: read-out: Activity; procedure, shortened: as §2
[24] = test system: COLO 205; test: Growth inhibition of human COLO205 cells assessed as cell growth at 10 uM after 48 hrs by sulforhodamine B assay; conditions: COLO 205, 48 h, read-out: Activity; procedure, shortened: as §1
[25] = test system: OVCAR-4; test: Growth inhibition of human OVCAR4 cells assessed as cell growth at 10 uM after 48 hrs by sulforhodamine B assay; conditions: OVCAR-4, 48 h, read-out: Activity; procedure, shortened: as §1
[26] = test system: MDA-MB-435; test: Growth inhibition of human MDA-MB-435 cells assessed as cell growth at 10 uM after 48 hrs by sulforhodamine B assay; conditions: MDA-MB-435, 48 h, read-out: Activity; procedure, shortened: as §1
[27] = test system: NCI/ADR-RES; test: Growth inhibition of human NCI-ADR-RES cells assessed as cell growth at 10 uM after 48 hrs by sulforhodamine B assay; conditions: read-out: Activity; procedure, shortened: as §1
[28] = test system: OVCAR-5; test: Growth inhibition of human OVCAR5 cells assessed as cell growth at 10 uM after 48 hrs by sulforhodamine B assay; conditions: OVCAR-5, 48 h, read-out: Activity; procedure, shortened: as §1
[29] = test system: SNB-19; test: Growth inhibition of human SNB19 cells assessed as cell growth at 10 uM after 48 hrs by sulforhodamine B assay; conditions: SNB-19, 48 h, read-out: Activity; procedure, shortened: as §2
[30] = test system: RPMI-8226; test: Growth inhibition of human RPMI8226 cells assessed as cell growth at 10 uM after 48 hrs by sulforhodamine B assay; conditions: RPMI-8226, 48 h, read-out: Activity; procedure, shortened: as §1
[31] = test system: M14; test: Growth inhibition of human M14 cells assessed as cell growth at 10 uM after 48 hrs by sulforhodamine B assay; conditions: M14, 48 h, read-out: Activity; procedure, shortened: as §1
[32] = test system: Malme-3M; test: Growth inhibition of human MALME-3M cells assessed as cell growth at 10 uM after 48 hrs by sulforhodamine B assay; conditions: read-out: Activity; procedure, shortened: as §1
[33] = test system: SNB-75; test: Growth inhibition of human SNB75 cells assessed as cell growth at 10 uM after 48 hrs by sulforhodamine B assay; conditions: SNB-75, 48 h, read-out: Activity; procedure, shortened: as §2
[34] = test system: NCI-H23; test: Growth inhibition of human NCI-H23 cells assessed as cell growth at 10 uM after 48 hrs by sulforhodamine B assay; conditions: NCI-H23, 48 h, read-out: Activity; procedure, shortened: as §1
[35] = test system: SF-268; test: Growth inhibition of human SF268 cells assessed as cell growth at 10 uM after 48 hrs by sulforhodamine B assay; conditions: SF-268, 48 h, read-out: Activity; procedure, shortened: as §1

| Compound | growth at 10 µM [1] | growth at 10 µM [2] | growth at 10 µM [3] | growth at 10 µM [4] | growth at 10 µM [5] | growth at 10 µM [6] | growth at 10 µM [7] | growth at 10 µM [8] | growth at 10 µM [9] | growth at 10 µM [10] | growth at 10 µM [11] | growth at 10 µM [12] | growth at 10 µM [13] | growth at 10 µM [14] | growth at 10 µM [15] | growth at 10 µM [16] | growth at 10 µM [17] | growth at 10 µM [18] | growth at 10 µM [19] | growth at 10 µM [20] | also measured |
| --- | --- | --- | --- | --- | --- | --- | --- | --- | --- | --- | --- | --- | --- | --- | --- | --- | --- | --- | --- | --- | --- |
| CCOc1ccc(-n2nc(C(=O)NCc3cccc(OC)c3)nc2-c2cc(OC)c(OC)c(OC)c2)cc1 | 84.1% | 108% | 90.2% | 69.9% | 95.6% | 102% | 96.4% | 72.4% | 94.2% | 80.4% | 97.5% | 89.4% | 88.9% | 93.3% | 73.2% | 92.5% | 81.6% | 76.3% | 73.5% | 94.2% | growth at 10 µM [21]: 107%; growth at 10 µM [22]: 89.1%; growth at 10 µM [23]: 69.8%; growth at 10 µM [24]: 91.8%; growth at 10 µM [25]: 98.9%; growth at 10 µM [26]: 92.5%; growth at 10 µM [27]: 82.5%; growth at 10 µM [28]: 120%; growth at 10 µM [29]: 90.1%; growth at 10 µM [30]: 84.3%; growth at 10 µM [31]: 92.9%; growth at 10 µM [32]: 97.7%; growth at 10 µM [33]: 53.2%; growth at 10 µM [34]: 94.3%; growth at 10 µM [35]: 91.5% |
| CCOc1ccc(-n2nc(C(=O)Nc3ccccc3)nc2-c2cc(OC)c(OC)c(OC)c2)cc1 | 37% | 36.1% | 69.4% | 42.9% | 46% | 27.9% | 27.5% | 55.7% | 36.1% | 55.1% | 62.8% | 80% | 55.8% | 39.6% | 41.4% | 69.2% | 67.6% | 43.9% | 13% | 50.8% | growth at 10 µM [21]: 89.6%; growth at 10 µM [22]: 53.2%; growth at 10 µM [23]: 39.4%; growth at 10 µM [24]: 22.1%; growth at 10 µM [25]: 59.5%; growth at 10 µM [26]: 0.19%; growth at 10 µM [27]: 45.7%; growth at 10 µM [28]: 84.1%; growth at 10 µM [29]: 55.8%; growth at 10 µM [30]: 47.4%; growth at 10 µM [31]: 38%; growth at 10 µM [32]: 54.5%; growth at 10 µM [33]: 35.1%; growth at 10 µM [34]: 66.6%; growth at 10 µM [35]: 76.5% |
| CCOc1ccc(-n2nc(C(=O)NCc3ccccc3OC)nc2-c2cc(OC)c(OC)c(OC)c2)cc1 | 22.1% | 58% | 41.5% | 0.38% | 29% | 30.5% | 33.8% | 62.2% | 42.5% | 43.7% | 19.6% | 62.5% | 36.3% | 55.1% | 34.5% | 43.5% | 52.4% | 17.8% | 40.6% | 39.7% | growth at 10 µM [21]: 65.2%; growth at 10 µM [22]: 41.3%; growth at 10 µM [23]: 17%; growth at 10 µM [24]: 30.3%; growth at 10 µM [25]: 23.4%; growth at 10 µM [26]: 22.1%; growth at 10 µM [27]: 27.8%; growth at 10 µM [28]: 74.2%; growth at 10 µM [29]: 45.2%; growth at 10 µM [30]: 26.9%; growth at 10 µM [31]: 42.1%; growth at 10 µM [32]: 87.5%; growth at 10 µM [33]: 30%; growth at 10 µM [34]: 60.8%; growth at 10 µM [35]: 54.1% |
